Results: ChEMBL document CHEMBL2429814 (J Med Chem, 2013)

Legend:
[1] = molecular target: T1, Metabotropic glutamate receptor 5 (Rattus norvegicus, UniProt P31424); assay: Positive allosteric modulation of rat mGluR5 stably expressed in HEK293 cells assessed as increase in intracellular calcium level by Fluo-4AM dye-based fluorescence assay; format: functional, cell-based; settings: read-out: EC50
Outline: (§1)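 HEK293 cells stably expressing rat mGlu5 (low receptor density line), 15,000 cells/well, grown overnight at 37°C/5% CO2. Loaded with Fluo-4AM for 50 min at 37°C in HBSS with 20 mM HEPES, 2.5 mM probenecid, pH 7.4. Triple add: compound, then EC20 glutamate 140 s later, then EC80 glutamate 60 s later. Calcium fluorescence read over time. Values are means of ≥3 independent experiments run in duplicate or triplicate.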

[2] = molecular target: T1, Metabotropic glutamate receptor 5; assay: Agonist activity at rat mGluR5 stably expressed in HEK293 cells assessed as increase in intracellular calcium level by Fluo-4AM dye-based fluorescence assay; format: cell-based; outline: as §1
[3] = molecular target: Metabotropic glutamate receptor 5 (Rattus norvegicus) (UniProt P31424); assay: Positive allosteric modulation of rat mGluR5 stably expressed in HEK293 cells assessed as increase in intracellular calcium level by Fluo-4AM dye-based fluorescence assay relative to glutamate; format: functional, cell-based
[4] = molecular target: T1, Metabotropic glutamate receptor 5; assay: Agonist activity at rat mGluR5 stably expressed in HEK293 cells assessed as increase in intracellular calcium level by Fluo-4AM dye-based fluorescence assay relative to glutamate; format: cell-based; settings: read-out: Efficacy
Outline: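 HEK293 cells stably expressing rat mGlu5 (low receptor density), 15,000 cells/well, grown overnight, then loaded with Fluo-4AM for 50 min at 37°C in HBSS/20 mM HEPES/2.5 mM probenecid, pH 7.4. Triple-add protocol: compound, then glutamate EC20 140 s later, then EC80 60 s later. Fluorescence read over time. At least three independent runs in duplicate or triplicate; response given as % of glutamate maximum.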

[5] = molecular target: Metabotropic glutamate receptor 5 (Rattus norvegicus) (UniProt P31424); assay: Potentiation of rat mGluR5 receptor stably expressed in HEK293 cells assessed as fold shift in glutamate concentration response curve at 10 uM relative to control; format: cell-based
Outline: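 HEK293 cells stably expressing rat mGlu5 were loaded with Fluo-4AM. Compound at 10 µM, or vehicle, was added, and a glutamate concentration-response curve followed 140 s later. The fold leftward shift of the glutamate curve was read from calcium fluorescence. Values are means of three independent experiments in triplicate.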

T1 sequence (P31424 whole entry): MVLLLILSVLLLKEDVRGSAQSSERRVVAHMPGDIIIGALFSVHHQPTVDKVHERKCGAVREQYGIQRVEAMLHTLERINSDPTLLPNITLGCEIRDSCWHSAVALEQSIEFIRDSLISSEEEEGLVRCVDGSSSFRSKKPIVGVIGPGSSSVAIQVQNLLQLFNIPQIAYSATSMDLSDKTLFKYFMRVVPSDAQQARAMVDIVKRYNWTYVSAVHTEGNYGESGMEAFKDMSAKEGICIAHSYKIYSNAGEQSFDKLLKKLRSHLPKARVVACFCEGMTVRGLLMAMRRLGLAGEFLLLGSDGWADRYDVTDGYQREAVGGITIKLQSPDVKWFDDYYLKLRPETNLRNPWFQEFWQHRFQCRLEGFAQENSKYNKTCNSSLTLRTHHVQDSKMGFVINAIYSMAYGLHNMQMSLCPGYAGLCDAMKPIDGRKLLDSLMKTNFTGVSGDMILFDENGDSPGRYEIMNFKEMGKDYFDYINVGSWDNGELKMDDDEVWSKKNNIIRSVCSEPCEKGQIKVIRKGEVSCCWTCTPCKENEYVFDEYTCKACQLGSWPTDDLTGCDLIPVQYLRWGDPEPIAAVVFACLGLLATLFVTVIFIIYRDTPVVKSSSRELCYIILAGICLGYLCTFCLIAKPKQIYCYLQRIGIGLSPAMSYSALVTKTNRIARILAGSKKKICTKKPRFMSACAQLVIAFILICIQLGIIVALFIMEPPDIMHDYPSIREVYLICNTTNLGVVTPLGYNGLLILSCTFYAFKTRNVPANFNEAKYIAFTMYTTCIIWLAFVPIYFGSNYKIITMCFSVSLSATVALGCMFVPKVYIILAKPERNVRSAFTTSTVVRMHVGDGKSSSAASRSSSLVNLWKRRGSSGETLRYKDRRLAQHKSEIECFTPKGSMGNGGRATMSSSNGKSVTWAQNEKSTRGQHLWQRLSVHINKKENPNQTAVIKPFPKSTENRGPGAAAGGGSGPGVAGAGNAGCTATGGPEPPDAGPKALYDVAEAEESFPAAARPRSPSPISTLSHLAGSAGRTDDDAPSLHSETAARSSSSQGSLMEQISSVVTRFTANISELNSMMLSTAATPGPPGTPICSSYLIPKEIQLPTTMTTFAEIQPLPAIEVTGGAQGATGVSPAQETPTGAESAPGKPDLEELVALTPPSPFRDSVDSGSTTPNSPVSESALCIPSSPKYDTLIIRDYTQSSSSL
Sequence of Metabotropic glutamate receptor 5 (Rattus norvegicus) (P31424 21-1203 limits assumed): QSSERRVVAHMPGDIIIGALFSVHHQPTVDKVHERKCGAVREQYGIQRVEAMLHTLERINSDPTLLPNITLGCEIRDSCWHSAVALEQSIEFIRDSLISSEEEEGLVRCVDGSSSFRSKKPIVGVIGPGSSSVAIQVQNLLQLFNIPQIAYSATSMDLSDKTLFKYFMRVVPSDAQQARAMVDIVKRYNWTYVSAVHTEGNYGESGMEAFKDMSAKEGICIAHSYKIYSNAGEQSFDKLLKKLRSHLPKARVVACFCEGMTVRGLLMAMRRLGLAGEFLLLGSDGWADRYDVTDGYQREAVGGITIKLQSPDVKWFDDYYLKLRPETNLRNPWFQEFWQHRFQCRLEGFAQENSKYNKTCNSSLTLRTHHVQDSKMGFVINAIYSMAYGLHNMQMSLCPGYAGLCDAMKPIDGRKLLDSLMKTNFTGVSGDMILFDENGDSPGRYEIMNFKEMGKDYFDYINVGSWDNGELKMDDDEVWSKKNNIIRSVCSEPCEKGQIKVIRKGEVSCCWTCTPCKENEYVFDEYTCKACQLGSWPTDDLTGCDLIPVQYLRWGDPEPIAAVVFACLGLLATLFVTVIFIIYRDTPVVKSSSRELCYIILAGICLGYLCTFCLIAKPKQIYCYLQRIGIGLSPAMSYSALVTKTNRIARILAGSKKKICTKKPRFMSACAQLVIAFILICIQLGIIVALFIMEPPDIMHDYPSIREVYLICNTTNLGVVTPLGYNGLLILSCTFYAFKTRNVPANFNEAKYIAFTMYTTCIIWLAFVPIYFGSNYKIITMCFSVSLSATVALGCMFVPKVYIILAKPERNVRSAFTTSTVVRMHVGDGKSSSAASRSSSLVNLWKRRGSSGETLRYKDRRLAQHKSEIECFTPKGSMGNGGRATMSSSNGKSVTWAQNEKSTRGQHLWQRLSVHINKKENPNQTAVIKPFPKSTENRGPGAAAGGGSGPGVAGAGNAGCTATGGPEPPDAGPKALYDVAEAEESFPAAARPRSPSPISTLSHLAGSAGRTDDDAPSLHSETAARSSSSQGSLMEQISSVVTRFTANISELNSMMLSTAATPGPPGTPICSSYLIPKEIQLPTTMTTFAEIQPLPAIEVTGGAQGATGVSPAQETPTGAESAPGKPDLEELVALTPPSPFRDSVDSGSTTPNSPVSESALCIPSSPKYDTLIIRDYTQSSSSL

Row | Structure (SMILES) | EC50 [1] [µM] | EC50 ([2]; read-out: EC50) [µM] | Efficacy [3] [%] | Emax [4] [%] | fold change (FC) [5] | EC50 ([2]; read-out: pEC50 (converted)) [µM]
1 | C[C@@H](NC(=O)c1cnc(C#Cc2cccc(F)c2)cn1)C(C)(C)O | 0.0125 | 3.04 | 64.4 | 17.2 |  | 
2 | C[C@@H](NC(=O)c1ccc(C#CC2CC2)cn1)C(C)(C)O | 1.29 |  | 63.4 |  |  | 
3 | C[C@@H](NC(=O)c1ccc(C#Cc2ncccc2F)cn1)C(C)(C)O | 0.0338 | 3.7 | 60.6 | 29.2 |  | 
4 | C[C@@H](NC(=O)c1ccc(C#Cc2ccncc2)cn1)C(C)(C)O | 0.043 | 4.66 | 66.6 | 22.4 |  | 
5 | Cc1nc(C#Cc2ccc(C(=O)N[C@H](C)C(C)(C)O)nc2)cs1 | 0.0584 |  | 66.6 |  | 1.6 | 
6 | CC(C)(O)CNC(=O)c1ccc(C#Cc2cccc(F)c2)cn1 | 0.0346 | 4.02 | 61.5 | 20 |  | 
7 | CC1(NC(=O)c2ccc(C#Cc3ccncc3)cn2)COC1 | 0.691 |  | 36 |  |  | 
8 | C[C@@H](NC(=O)c1ccc(C#Cc2cccc(F)c2)cn1)C(C)(C)C | 0.0178 | 2.75 | 66 | 31.2 |  | 
9 | CC(C)(C)NC(=O)c1ccc(C#Cc2cccc(F)c2)cn1 | 0.0026 |  |  |  |  | 
10 | Cc1ccc(C#Cc2ccc(C(=O)N[C@H](C)C(C)(C)O)nc2)cc1 | 0.107 |  | 63.1 |  |  | 
11 | C[C@@H](NC(=O)c1cnc(C#Cc2cccc(F)c2)nc1)C(C)(C)O | 0.122 |  | 68.7 |  | 4 | 
12 | C[C@@H](NC(=O)c1ccc(C#Cc2ccc(F)cc2F)cn1)C(C)(C)O | 0.0266 | 3.69 | 61.2 | 38.2 |  | 
13 | C[C@@H](NC(=O)c1ccc(C#Cc2cccc(F)c2)cn1)C(F)(F)F | 0.0208 |  | 52.1 |  | 1.5 | 
14 | O=C(NCC(F)(F)F)c1ccc(C#Cc2cccc(F)c2)cn1 | 0.224 | 10.7 | 67 | 5.8 |  | 
15 | CC1(CNC(=O)c2ccc(C#Cc3cccc(F)c3)cn2)COC1 | 0.0107 |  | 60.4 |  | 3.3 | 
16 | C[C@@H](NC(=O)c1ccc(C#Cc2cccc(F)c2)nc1)C(C)(C)O | 0.08 | 6.8 | 64.9 | 26.6 |  | 
17 | O=C(NCC1CCC1)c1ccc(C#Cc2cccc(F)c2)cn1 | 0.084 |  | 68.1 | 4.7 |  | > 10
18 | C[C@@H](NC(=O)c1ccc(C#Cc2cc(F)ccn2)cn1)C(C)(C)O | 0.036 | 3.98 | 66.2 | 33 |  | 
19 | Cc1nc(C#Cc2cccc(F)c2)ccc1C(=O)N[C@H](C)C(C)(C)O | 0.0171 | 1.09 | 64.9 | 9.2 |  | 
20 | CC(C)[C@@H](C)NC(=O)c1ccc(C#Cc2cccc(F)c2)cn1 | 0.0045 | 1.47 | 69.3 | 22.5 |  | 
21 | Cc1cc(C(=O)N[C@H](C)C(C)(C)O)ncc1C#Cc1cccc(F)c1 | 0.242 |  | 66.6 |  |  | 
22 | C[C@@H](NC(=O)c1ccc(C#Cc2cccc(F)c2)cn1)C(C)(C)F | 0.0053 | 2.06 | 68.6 | 42.8 |  | 
23 | C[C@@H](NC(=O)c1ccc(C#Cc2cccc(F)c2)cc1)C(C)(C)O | 0.0075 | 1.04 | 53.9 | 43.6 |  | 
24 | C[C@@H](NC(=O)c1ccc(C#Cc2cc(F)cc(F)c2)cn1)C(C)(C)O | 0.0582 | 3.67 | 61.6 | 37.9 |  | 

Row | Structure (SMILES) | EC50 [1] [µM] | EC50 ([2]; read-out: EC50) [µM] | Efficacy [3] [%] | Emax [4] [%] | fold change (FC) [5] | EC50 ([2]; read-out: pEC50 (converted)) [µM]
25 | CC(C)(CO)NC(=O)c1ccc(C#Cc2cccc(F)c2)cn1 | 0.0079 | 0.729 | 60.9 | 9.3 |  | 
26 | C[C@@H](NC(=O)c1ccc(C#Cc2ccccn2)cn1)C(C)(C)C | 0.0633 | 6.11 | 63 | 24.2 |  | 
27 | C[C@@H](NC(=O)c1ncc(C#Cc2cccc(F)c2)cn1)C(C)(C)O | 0.0476 | 4.13 | 64.1 | 19.2 |  | 
28 | CC(C)[C@@H](C)NC(=O)c1ccc(C#Cc2ccccn2)cn1 | 0.079 |  | 58.5 |  | 1.3 | 
29 | CC1(CCNC(=O)c2ccc(C#Cc3cccc(F)c3)cn2)COC1 | 0.0473 | 2.84 | 65.7 | 16.3 |  | 
30 | C[C@@H](NC(=O)c1ccc(C#Cc2ccccc2F)cn1)C(C)(C)O | 0.008 | 1.16 | 60 | 29.6 |  | 
31 | CC(C)[C@H](C)NC(=O)c1ccc(C#Cc2cccc(F)c2)cn1 | 0.0204 | 2.22 | 66.7 | 13.1 |  | 
32 | Cc1cc(C#Cc2cccc(F)c2)cnc1C(=O)N[C@H](C)C(C)(C)O | 0.105 |  | 66.4 |  | 2.3 | 
33 | O=C(NCC1CC1)c1ccc(C#Cc2cccc(F)c2)cn1 | 0.0367 |  | 61.4 |  | 1.6 | 
34 | CCCNC(=O)c1ccc(C#Cc2cccc(F)c2)cn1 | 0.0344 | 3.01 | 65.9 | 8.3 |  | 
35 | C[C@H](NC(=O)c1ccc(C#Cc2cccc(F)c2)cn1)C(C)(C)C | 0.0519 | 5.4 | 70.8 | 20 |  | 
36 | C[C@@H](NC(=O)c1ccc(C#Cc2cccc(F)c2)nn1)C(C)(C)O | 0.0219 | 2.12 | 70.2 | 16.5 |  | 
37 | C[C@@H](NC(=O)c1nc(C#Cc2cccc(F)c2)cs1)C(C)(C)O | 0.0335 | 4.78 | 62.1 | 26.1 |  | 
38 | Cc1ccccc1C#Cc1ccc(C(=O)N[C@H](C)C(C)(C)O)nc1 | 0.217 | 12.4 | 59.9 | 24.1 |  | 
39 | C[C@H](NC(=O)c1ccc(C#Cc2cccc(F)c2)cn1)C(F)(F)F | 0.0219 | 1.39 | 60.8 | 21.4 |  | 
40 | C[C@@H](NC(=O)c1ccc(C#Cc2ccc(F)cc2)cn1)C(C)(C)O | 0.0123 | 1.52 | 66.2 | 38.4 |  | 
41 | C[C@@H](NC(=O)c1ccc(C#CC2CCCC2)cn1)C(C)(C)O | 0.0933 | 9.75 | 63.7 | 14.8 |  | 
42 | Cc1cccc(C#Cc2ccc(C(=O)N[C@H](C)C(C)(C)O)nc2)c1 | 0.0065 | 1.36 | 68.6 | 20.8 |  | 
43 | C[C@@H](NC(=O)c1ccc(C#Cc2cccnc2)cn1)C(C)(C)O | 0.344 | 9.3 | 71.5 | 25.9 |  | 
44 | C[C@@H](NC(=O)c1ccc(C#Cc2cccc(F)n2)cn1)C(C)(C)O | 0.0136 | 1.3 | 63 | 8.3 |  | 
45 | C[C@@H](NC(=O)c1ccc(C#Cc2ccc(F)cn2)cn1)C(C)(C)O | 0.0282 | 1.7 | 64.6 | 13.5 |  | 
46 | C[C@@H](NC(=O)c1ccc(C#Cc2ccccc2)cn1)C(C)(C)O | 0.0041 | 0.874 | 60.9 | 43.2 |  | 
47 | CC(C)(C)CNC(=O)c1ccc(C#Cc2cccc(F)c2)cn1 | 0.0166 | 2.57 | 63.9 | 9.5 |  | 
